Assay results: ChEMBL document CHEMBL4270650, “Discovery of novel human inosine 5'-monophosphate dehydrogenase 2 (hIMPDH2) inhibitors as potential anticancer agents” (Eur J Med Chem, 2018)
≈ marks a conversion by molar mass, not a printed value. Structures can show the parent of a compound that is named as a salt. Calls of active or inactive are those of the source. The calls are words filed in the database; no cut-off is given here.

Tests used:
[1] = target: T1, Inosine-5'-monophosphate dehydrogenase 2 (Homo sapiens, UniProt P12268); experiment: Inhibition of human IMPDH2 using IMP at 10 uM as substrate in presence of NAD+ after 30 mins relative to control
Summary of the method: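 Purchased purified hIMPDH2, 0.15 mU/well, in 100 mM Tris-HCl pH 8.6, 100 mM KCl, 5 mM DTT and 4% v/v DMSO. Started with 0.2 mM IMP plus 0.2 mM NAD+ and run 30 min at 37 °C. NADH read at 340 nm. Screen at 10 µM gave % inhibition.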

[2] = Cytotoxicity against mouse NIH/3T3 cells assessed as cell viability at 10 uM after 48 hrs by MTT assay relative to control; assay type: cell-based, NIH3T3; settings: read-out: Activity
Summary of the method: (§1)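 NIH-3T3 mouse embryonic fibroblasts grown in DMEM with 10% FBS and penicillin-streptomycin at 37 °C, 5% CO2. Seeded at 10,000 cells/well and dosed after 24 hr, DMSO vehicle, triplicate wells. After 48 hr exposure, MTT (5 mg/mL) added for 4 hr and formazan dissolved in DMSO. Absorbance read at 540/630 nm. Viability expressed as % of control, mean ± SD.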

[3] = Cytotoxicity against mouse NIH/3T3 cells assessed as cell viability at 100 uM after 48 hrs by MTT assay relative to control; assay type: cell-based, NIH3T3; settings: read-out: Activity; summary of the method: as §1
[4] = target: T1, Inosine-5'-monophosphate dehydrogenase 2; experiment: Inhibition of human IMPDH2 using IMP as substrate in presence of NAD+ after 30 mins
Summary of the method: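 Purchased purified hIMPDH2, 0.15 mU/well, in 100 mM Tris-HCl pH 8.6, 100 mM KCl, 5 mM DTT and 4% v/v DMSO. Started with 0.2 mM IMP plus 0.2 mM NAD+ and run 30 min at 37 °C. NADH read at 340 nm.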

U-87 MG [5] = experiment: Cytotoxicity against human U87MG cells assessed as reduction in cell viability after 48 hrs by MTT assay; assay type: functional, cell-based, U-87MG ATCC
Summary of the method: (§2)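 Cells grown in DMEM with 10% FBS and penicillin-streptomycin at 37 °C, 5% CO2. Seeded at 10,000 (MDA-MB-231), 8,000 (DU145) or 5,000 (U87 MG) cells/well. Treated 24 hr later with 0.01–100 µM, each dilution in triplicate, DMSO vehicle. After 48 hr, MTT (5 mg/mL) for 4 hr, formazan dissolved in DMSO. Absorbance read at 540 nm with 630 nm background. IC50 taken from mean of triplicate readings.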

DU-145 [6] = experiment: Cytotoxicity against human DU145 cells assessed as reduction in cell viability after 48 hrs by MTT assay; assay type: functional, cell-based; settings: DU-145, 48 h; summary of the method: as §2
MDA-MB-231 [7] = experiment: Cytotoxicity against human MDA-MB-231 cells assessed as reduction in cell viability after 48 hrs by MTT assay; assay type: functional, cell-based; settings: MDA-MB-231, 48 h; summary of the method: as §2
[8] = Cytotoxicity against human PBMC assessed as cell viability at 10 uM after 48 hrs by MTT assay relative to control; assay type: cell-based; settings: read-out: Activity
[9] = Octanol-buffer partition coefficient, log D of the compound at pH 7.4 after 2 hrs by HPLC analysis; assay type: physicochemical
Summary of the method: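 DMSO stock added to pre-saturated 1:1 1-octanol/pH 7.4 buffer and shaken 2 hr at 37 °C, 200 rpm. Phases separated and each quantified by HPLC on a C18 column with isocratic acetonitrile:water 80:20 at 1 mL/min. logD7.4 taken from the octanol-to-buffer concentration ratio.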

U-87 MG [10] = experiment: Potency index, ratio of mycophenolic acid IC50 to compound IC50 for cytotoxicity against human U87MG cells; assay type: functional, U-87MG ATCC
[11] = Solubility in pH 7.4 sodium phosphate buffer after 2 hrs by HPLC analysis; assay type: physicochemical; settings: read-out: -log(solubility) (converted)
Summary of the method: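 DMSO stock diluted 1:100 into 50 mM sodium phosphate, pH 7.4, and shaken 2 hr at 37 °C, 200 rpm. Centrifuged 20 min at 4000 rpm; supernatant diluted 1:1 with acetonitrile and filtered. Quantified by C18 HPLC (acetonitrile:water 80:20, isocratic) against a calibration curve of 0.78–100 µM made in 1:1 buffer/acetonitrile.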

MDA-MB-231 [12] = experiment: Potency index, ratio of mycophenolic acid IC50 to compound IC50 for cytotoxicity against human MDA-MB-231 cells; assay type: functional
DU-145 [13] = experiment: Potency index, ratio of mycophenolic acid IC50 to compound IC50 for cytotoxicity against human DU145 cells; assay type: functional

O=C(COc1ccc(C(=O)/C=C/c2ccc([N+](=O)[O-])cc2)cc1)Nc1ccc2c(c1)COC2=O
inhibition [1]: 63.2%

CCCOc1ccc(/C=C/C(=O)c2ccc(OCC(=O)Nc3ccc4c(c3)COC4=O)cc2)cc1
inhibition [1]: 60.1%

COc1cc(/C=C/C(=O)c2ccc(OCC(=O)NCc3ccc4c(c3)OCO4)cc2)cc(OC)c1OC
inhibition [1]: inactive

O=C(COc1ccc(/C=C/C(=O)c2ccc(F)cc2)cc1)Nc1ccc2c(c1)COC2=O
viability at 48 h, 10 µM [2]: 90.3%
viability at 48 h, 100 µM [3]: 80.2%
IC50 [4]: 570 nM
IC50 (U-87 MG [5]): 6050 nM
IC50 (DU-145 [6]): 6880 nM
inhibition [1]: 87.9%
IC50 (MDA-MB-231 [7]): 5420 nM

O=C(COc1ccc(C(=O)/C=C/c2ccccc2)cc1)Nc1ccc2c(c1)COC2=O
IC50 [4]: 790 nM
inhibition [1]: 79.1%

O=C(COc1ccc(C(=O)/C=C/c2ccc(OCc3ccc(Cl)cc3Cl)cc2)cc1)Nc1ccc2c(c1)COC2=O
inhibition [1]: 36.7%

O=C(COc1ccc(C(=O)/C=C/c2cccs2)cc1)Nc1ccc2c(c1)COC2=O
IC50 [4]: 4540 nM
inhibition [1]: 76.3%

CCOc1ccc(/C=C/C(=O)c2ccc(OCC(=O)NCc3ccc4c(c3)OCO4)cc2)cc1
inhibition [1]: inactive

O=C(COc1ccc(C(=O)/C=C/c2ccco2)cc1)Nc1ccc2c(c1)COC2=O
inhibition [1]: 57.3%

COc1ccc(NC(=O)COc2ccc(C(=O)/C=C/c3ccc(Cl)cc3)cc2)cc1OC
inhibition [1]: 30.1%

COc1ccc(NC(=O)COc2ccc(C(=O)/C=C/c3cccs3)cc2)cc1OC
inhibition [1]: 24.5%

COc1ccc(/C=C/C(=O)c2ccc(OCC(=O)Nc3ccc4c(c3)COC4=O)cc2)cc1
viability at 48 h, 10 µM [2]: 90.9%
viability at 48 h, 10 µM [8]: 86%
viability at 48 h, 100 µM [3]: 63.7%
IC50 [4]: 660 nM
IC50 (U-87 MG [5]): 4900 nM
IC50 (DU-145 [6]): 2130 nM
inhibition [1]: 95.6%
IC50 (MDA-MB-231 [7]): 3030 nM

COc1ccc(/C=C/C(=O)c2cccc(OCC(=O)Nc3ccc(OC)c(OC)c3)c2)cc1OC
inhibition [1]: 23.3%

O=C(COc1ccc(C(=O)/C=C/c2ccccc2Cl)cc1)Nc1ccc2c(c1)COC2=O
inhibition [1]: 59.5%

O=C(COc1ccc(C(=O)/C=C/c2ccc(Cl)cc2)cc1)Nc1ccc2c(c1)COC2=O
inhibition [1]: 62.1%

CCCCOc1ccc(/C=C/C(=O)c2ccc(OCC(=O)Nc3ccc4c(c3)COC4=O)cc2)cc1
inhibition [1]: 57.7%

O=C(COc1ccc(C(=O)/C=C/c2ccc(OCc3ccccc3)cc2)cc1)Nc1ccc2c(c1)COC2=O
inhibition [1]: 52.2%

COc1ccc(/C=C/C(=O)c2ccc(OCC(=O)NCc3ccc4c(c3)OCO4)cc2)cc1OC
inhibition [1]: inactive

COc1c(C)c2c(c(O)c1C/C=C(\C)CCC(=O)O)C(=O)OC2 [MYCOPHENOLIC ACID]
viability at 48 h, 10 µM [2]: 65.2%
viability at 48 h, 10 µM [8]: 63%
viability at 48 h, 100 µM [3]: 40.7%
IC50 (U-87 MG [5]): 10700 nM
IC50 (DU-145 [6]): 2940 nM
IC50 (MDA-MB-231 [7]): 4380 nM

O=C(COc1ccc(C(=O)/C=C/c2c(F)cccc2F)cc1)Nc1ccc2c(c1)COC2=O
logD at 2 h [9]: 2.99
viability at 48 h, 10 µM [2]: 98.5%
viability at 48 h, 10 µM [8]: 77%
viability at 48 h, 100 µM [3]: 70.2%
Ratio IC50 (U-87 MG [10]): 3
IC50 [4]: 360 nM
IC50 (U-87 MG [5]): 3670 nM
IC50 (DU-145 [6]): 1900 nM
solubility at 2 h [11]: 1.55 µM (≈ 0.696 µg/mL)
inhibition [1]: 94.2%
IC50 (MDA-MB-231 [7]): 2410 nM

COc1cccc(/C=C/C(=O)c2ccc(OCC(=O)Nc3ccc(OC)c(OC)c3)cc2)c1
inhibition [1]: 28.8%

COc1cc(/C=C/C(=O)c2ccc(OCC(=O)Nc3ccc4c(c3)COC4=O)cc2)cc(OC)c1OC
IC50 [4]: 7380 nM
inhibition [1]: 71.3%

COc1cc(/C=C/C(=O)c2cccc(OCC(=O)Nc3ccc4c(c3)COC4=O)c2)cc(OC)c1OC
inhibition [1]: 63.7%

CCOc1ccc(/C=C/C(=O)c2ccc(OCC(=O)Nc3ccc(OC)c(OC)c3)cc2)cc1
inhibition [1]: 63.5%

COc1cccc2c1C(=O)c1c(O)c3c(c(O)c1C2=O)C[C@@](O)(C(=O)CO)C[C@@H]3O[C@H]1C[C@H](N)[C@H](O)[C@H](C)O1 [DOXORUBICIN HYDROCHLORIDE]
viability at 48 h, 10 µM [2]: 15.6%
viability at 48 h, 100 µM [3]: 6.73%
IC50 (U-87 MG [5]): 110 nM
IC50 (DU-145 [6]): 210 nM
IC50 (MDA-MB-231 [7]): 540 nM

COc1ccc(NC(=O)COc2ccc(C(=O)/C=C/c3ccco3)cc2)cc1OC
inhibition [1]: 21.3%

O=C(COc1ccc(C(=O)/C=C/c2c(F)cccc2F)cc1)NCc1ccc2c(c1)OCO2
inhibition [1]: inactive

COc1ccc(/C=C/C(=O)c2ccc(OCC(=O)NCc3ccc4c(c3)OCO4)cc2)cc1
inhibition [1]: inactive

COc1cccc(/C=C/C(=O)c2ccc(OCC(=O)Nc3ccc4c(c3)COC4=O)cc2)c1
viability at 48 h, 10 µM [2]: 87.1%
viability at 48 h, 100 µM [3]: 62.6%
IC50 [4]: 360 nM
IC50 (U-87 MG [5]): 5750 nM
IC50 (DU-145 [6]): 2550 nM
inhibition [1]: 91.5%
IC50 (MDA-MB-231 [7]): 3420 nM

COc1ccc(NC(=O)COc2ccc(C(=O)/C=C/c3ccccc3Cl)cc2)cc1OC
inhibition [1]: 25.7%

COc1ccc(NC(=O)COc2ccc(C(=O)/C=C/c3c(F)cccc3F)cc2)cc1OC
inhibition [1]: 35.9%

COc1ccc(NC(=O)COc2ccc(C(=O)/C=C/c3cc(OC)c(OC)c(OC)c3)cc2)cc1OC
inhibition [1]: 20.6%

O=C(COc1cccc(C(=O)/C=C/c2ccccc2)c1)Nc1ccc2c(c1)COC2=O
logD at 2 h [9]: 2.79
viability at 48 h, 10 µM [2]: 96.7%
Ratio IC50 (MDA-MB-231 [12]): 4
viability at 48 h, 100 µM [3]: 67.6%
IC50 [4]: 430 nM
IC50 (U-87 MG [5]): 3970 nM
Ratio IC50 (DU-145 [13]): 1.7
IC50 (DU-145 [6]): 1750 nM
solubility at 2 h [11]: 1.55 µM (≈ 0.64 µg/mL)
inhibition [1]: 93.7%
IC50 (MDA-MB-231 [7]): 1100 nM

COc1cc(C(=O)/C=C/c2cc(OC)c(OC)c(OC)c2)ccc1OCC(=O)Nc1ccc2c(c1)COC2=O
inhibition [1]: 19.9%

COc1ccc(/C=C/C(=O)c2ccc(OCC(=O)Nc3ccc4c(c3)COC4=O)cc2)cc1OC
inhibition [1]: 65.5%

O=C(COc1ccc(C(=O)/C=C/c2ccc(OCc3ccc(Cl)cc3)cc2)cc1)Nc1ccc2c(c1)COC2=O
inhibition [1]: 39.1%

CCOc1ccc(/C=C/C(=O)c2ccc(OCC(=O)Nc3ccc4c(c3)COC4=O)cc2)cc1
inhibition [1]: 65.5%

COc1ccc(/C=C/C(=O)c2ccc(OCC(=O)Nc3ccc(OC)c(OC)c3)cc2)cc1
inhibition [1]: 33.6%

COc1ccc(/C=C/C(=O)c2cccc(OCC(=O)Nc3ccc4c(c3)COC4=O)c2)cc1OC
inhibition [1]: 57%
